From ChEMBL document CHEMBL5357024, “MDM2 Antagonist Idasanutlin Reduces HDAC1/2 Abundance and Corepressor Partners but Not HDAC3” (ACS Med Chem Lett, 2024)

What was measured:
Assay type in all cases: cell-based
[1] = target: T1, Paired amphipathic helix protein Sin3a (Homo sapiens) (UniProt Q96ST3); assay: Induction of SIN3A degradation in human HCT-116 cells assessed as reduction in SIN3A abundance by measuring remaining activity at 0.5 uM measured after 24 hrs by Western blot analysis (reference value: 100%)
T1 sequence (whole entry): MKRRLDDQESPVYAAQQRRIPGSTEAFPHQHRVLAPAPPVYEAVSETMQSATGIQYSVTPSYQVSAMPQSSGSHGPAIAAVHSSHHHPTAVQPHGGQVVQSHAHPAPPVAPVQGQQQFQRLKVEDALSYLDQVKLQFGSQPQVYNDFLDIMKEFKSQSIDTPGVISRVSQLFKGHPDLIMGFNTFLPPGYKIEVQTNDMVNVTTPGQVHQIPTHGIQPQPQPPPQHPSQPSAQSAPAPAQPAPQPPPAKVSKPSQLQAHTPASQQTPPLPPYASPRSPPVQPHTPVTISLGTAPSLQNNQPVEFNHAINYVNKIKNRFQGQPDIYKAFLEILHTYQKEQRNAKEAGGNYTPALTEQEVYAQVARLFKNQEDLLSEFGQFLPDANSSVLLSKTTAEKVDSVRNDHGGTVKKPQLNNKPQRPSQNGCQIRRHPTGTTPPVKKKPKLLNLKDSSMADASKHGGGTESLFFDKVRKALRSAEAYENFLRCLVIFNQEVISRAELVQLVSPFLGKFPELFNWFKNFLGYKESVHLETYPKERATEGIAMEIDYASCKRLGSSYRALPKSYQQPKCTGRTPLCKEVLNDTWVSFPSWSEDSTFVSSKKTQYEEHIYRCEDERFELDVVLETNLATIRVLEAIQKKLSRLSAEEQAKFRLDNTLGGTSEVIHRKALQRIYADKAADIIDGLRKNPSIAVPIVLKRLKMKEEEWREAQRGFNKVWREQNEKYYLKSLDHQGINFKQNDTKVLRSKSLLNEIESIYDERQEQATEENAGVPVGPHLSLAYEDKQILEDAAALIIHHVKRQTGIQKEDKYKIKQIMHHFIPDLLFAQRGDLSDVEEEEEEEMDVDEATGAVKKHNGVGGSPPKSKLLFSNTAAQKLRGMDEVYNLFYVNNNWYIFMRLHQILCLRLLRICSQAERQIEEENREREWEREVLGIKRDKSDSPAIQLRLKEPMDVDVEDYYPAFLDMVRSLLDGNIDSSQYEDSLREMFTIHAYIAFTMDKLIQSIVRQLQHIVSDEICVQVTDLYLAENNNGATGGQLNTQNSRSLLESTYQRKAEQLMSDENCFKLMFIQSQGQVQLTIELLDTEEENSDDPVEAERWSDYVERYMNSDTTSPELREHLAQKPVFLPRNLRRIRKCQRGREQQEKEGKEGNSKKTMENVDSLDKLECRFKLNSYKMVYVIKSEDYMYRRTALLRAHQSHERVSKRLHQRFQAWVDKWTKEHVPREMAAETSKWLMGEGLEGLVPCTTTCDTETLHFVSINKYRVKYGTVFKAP
Method in brief: (§1)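 HCT116 cells seeded in six-well plates for 24 h, then exposed 24 h to compound (0.01–10 μM) or DMSO in fresh medium. Lysis in Tris-HCl/NaCl/NP-40/Triton X-100 with protease inhibitor. Bradford-normalised 30 μg protein per lane. Quantitative Western blot used specific HDAC1, HDAC2, HDAC3, LSD1 or Sin3a antibodies with IRDye secondaries. Abundance compared with DMSO, n = 2 replicates.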

[2] = target: T1, Paired amphipathic helix protein Sin3a (Homo sapiens); assay: Induction of SIN3A degradation in human HCT-116 cells assessed as reduction in SIN3A abundance by measuring remaining activity at 0.25 uM measured after 24 hrs by Western blot analysis (reference value: 100%); method in brief: as §1
[3] = target: Lysine-specific histone demethylase 1A (Homo sapiens) (UniProt O60341); assay: Induction of LSD1 degradation in human HCT-116 cells assessed as reduction in LSD1 abundance by measuring remaining activity at 10 uM measured after 24 hrs by Western blot analysis (reference value: 100%); method in brief: as §1
[4] = target: T1, Paired amphipathic helix protein Sin3a (Homo sapiens); assay: Induction of SIN3A degradation in human HCT-116 cells assessed as reduction in SIN3A abundance by measuring remaining activity at 10 uM measured after 24 hrs by Western blot analysis (reference value: 100%); method in brief: as §1
[5] = target: E3 ubiquitin-protein ligase Mdm2/Histone deacetylase 2 (Homo sapiens) (UniProt Q00987+Q92769); assay: PROTAC activity at MDM2/HDAC2 in human HCT-116 cells assessed as decrease in HDAC2 abundance by measuring remaining activity at 0.05 uM measured after 24 hrs by Western blot analysis (reference value: 100%); method in brief: as §1
Chain of E3 ubiquitin-protein ligase Mdm2/Histone deacetylase 2 (Homo sapiens) (Q00987 whole entry, looked up): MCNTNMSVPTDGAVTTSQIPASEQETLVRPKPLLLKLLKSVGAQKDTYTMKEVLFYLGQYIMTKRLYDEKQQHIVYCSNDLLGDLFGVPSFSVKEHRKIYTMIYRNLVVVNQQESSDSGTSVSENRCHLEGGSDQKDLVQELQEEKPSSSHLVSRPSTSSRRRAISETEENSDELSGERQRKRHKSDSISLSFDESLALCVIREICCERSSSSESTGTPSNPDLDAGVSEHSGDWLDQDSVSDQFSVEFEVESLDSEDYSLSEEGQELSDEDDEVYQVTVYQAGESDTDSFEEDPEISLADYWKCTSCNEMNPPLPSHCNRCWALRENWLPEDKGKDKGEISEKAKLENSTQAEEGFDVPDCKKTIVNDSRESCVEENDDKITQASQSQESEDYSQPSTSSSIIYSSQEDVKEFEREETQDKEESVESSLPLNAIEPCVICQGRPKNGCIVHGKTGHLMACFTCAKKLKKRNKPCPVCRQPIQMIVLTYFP
Chain of E3 ubiquitin-protein ligase Mdm2/Histone deacetylase 2 (Homo sapiens) (Q92769 whole entry, looked up): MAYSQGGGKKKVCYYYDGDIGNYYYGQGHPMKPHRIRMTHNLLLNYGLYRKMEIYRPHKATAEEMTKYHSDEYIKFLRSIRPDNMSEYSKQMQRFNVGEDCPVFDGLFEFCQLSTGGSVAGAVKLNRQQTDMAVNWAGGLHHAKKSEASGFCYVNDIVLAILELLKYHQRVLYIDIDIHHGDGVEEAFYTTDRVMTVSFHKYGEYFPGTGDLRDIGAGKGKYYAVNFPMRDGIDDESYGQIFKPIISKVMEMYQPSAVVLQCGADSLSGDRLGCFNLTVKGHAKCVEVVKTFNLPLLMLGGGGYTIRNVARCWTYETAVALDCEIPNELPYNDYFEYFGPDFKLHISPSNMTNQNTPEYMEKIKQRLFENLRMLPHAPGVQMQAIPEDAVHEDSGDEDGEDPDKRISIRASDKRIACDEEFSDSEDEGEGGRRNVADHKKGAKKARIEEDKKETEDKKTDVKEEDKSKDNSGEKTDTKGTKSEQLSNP

Activity [1]: 79%
Activity [2]: 92%
Activity [3]: 65%
Activity [4]: 45%
Activity [5]: 90%
SMILES: COc1cc(C(=O)NCCOCCOCCOCCOCCC(=O)Nc2ccc(C(=O)Nc3ccccc3N)cc2)ccc1NC(=O)[C@@H]1N[C@@H](CC(C)(C)C)[C@](C#N)(c2ccc(Cl)cc2F)[C@H]1c1cccc(Cl)c1F
